Tested on: U2OS
Assay: Multiplex assay against U2OS
Format: toxicity, cell-based
Conditions: human
Procedure, shortened: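 On a CQ1 microscope at 37°C and 5% CO2, live cells were imaged after compound addition. They had been stained at seeding with Hoechst33342, BioTracker Green Microtubule Cytoskeleton Dye, MitoTracker Red and Annexin V Alexa Fluor 680. CellPathfinder machine-learning gating assigned cells to Hoechst high-intensity objects or normal cells, normal cells to healthy, pyknosed or fragmented nuclei, and pyknosed cells to mitotic or apoptotic. Tubulin, mitochondrial-mass and membrane-permeability phenotypes are per cents of healthy-nucleus cells.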

[1] = 12 h, 1 µM, compound concentration 1 uM, replicate 1
[2] = 12 h, 1 µM, compound concentration 1 uM, replicate 2
[3] = 12 h, 10 µM, compound concentration 10 uM, replicate 1
[4] = 12 h, 10 µM, compound concentration 10 uM, replicate 2
[5] = 24 h, 1 µM, compound concentration 1 uM, replicate 1
[6] = 24 h, 1 µM, compound concentration 1 uM, replicate 2
[7] = 24 h, 10 µM, compound concentration 10 uM, replicate 1
[8] = 24 h, 10 µM, compound concentration 10 uM, replicate 2
[9] = 48 h, 1 µM, compound concentration 1 uM, replicate 1
[10] = 48 h, 1 µM, compound concentration 1 uM, replicate 2
[11] = 48 h, 10 µM, compound concentration 10 uM, replicate 1
[12] = 48 h, 10 µM, compound concentration 10 uM, replicate 2

CN1CCN(Cc2ccc(Nc3ncc(Cl)c(Nc4ccccc4S(=O)(=O)N(C)C)n3)cc2)CC1 [DUBERMATINIB] was tested. Which “Population Apoptotic (%)” value [1] did it give?
Its value is 73%.

What about the “Population Fragmented Nuclei (%)” value [1] of the same compound?
The value was 20%.

What about the “Population Healthy Nuclei (%)” value [1] of the same compound?
Its value is 51%.

And the “Population Hoechst High Intensity Objects (%)” value [1]?
The value was 11%.

What about the “Population Membrane Permeable-Phenotype (%)” value [1] of the same compound?
Its value is 6%.

And the “Population Mitochondria Different-Phenotype (%)” value [1]?
Its value is 9%.

And the “Population Mitotic Cells (%)” value [1]?
The value was 26%.

What about the “Population Normal (%)” value [1] of the same compound?
Its value is 88%.

What about the “Population Pyknosed Nuclei (%)” value [1] of the same compound?
The value was 27%.

What about the “Population Tubulin-Different-Phenotype (%)” value [1] of the same compound?
The value was 6%.

What about the “Total Cell Count” value [1] of the same compound?
The value was 172.

What about the “Population Apoptotic (%)” value [2] of the same compound?
The value was 100%.

And the “Population Fragmented Nuclei (%)” value [2]?
Its value is 13%.

What about the “Population Healthy Nuclei (%)” value [2] of the same compound?
Its value is 83%.

What about the “Population Hoechst High Intensity Objects (%)” value [2] of the same compound?
The value was 10%.

What about the “Population Membrane Permeable-Phenotype (%)” value [2] of the same compound?
The value was 4%.

And the “Population Mitochondria Different-Phenotype (%)” value [2]?
Its value is 16%.

And the “Population Mitotic Cells (%)” value [2]?
The value was 0%.

What about the “Population Normal (%)” value [2] of the same compound?
The value was 89%.

And the “Population Pyknosed Nuclei (%)” value [2]?
Its value is 2%.

What about the “Population Tubulin-Different-Phenotype (%)” value [2] of the same compound?
The value was 11%.

What about the “Total Cell Count” value [2] of the same compound?
The value was 65.

What about the “Population Apoptotic (%)” value [3] of the same compound?
Its value is 78%.

And the “Population Fragmented Nuclei (%)” value [3]?
Its value is 25%.

And the “Population Healthy Nuclei (%)” value [3]?
The value was 44%.

What about the “Population Hoechst High Intensity Objects (%)” value [3] of the same compound?
Its value is 12%.

And the “Population Membrane Permeable-Phenotype (%)” value [3]?
The value was 9%.

And the “Population Mitochondria Different-Phenotype (%)” value [3]?
The value was 40%.

What about the “Population Mitotic Cells (%)” value [3] of the same compound?
Its value is 21%.

And the “Population Normal (%)” value [3]?
Its value is 87%.

And the “Population Pyknosed Nuclei (%)” value [3]?
Its value is 29%.

And the “Population Tubulin-Different-Phenotype (%)” value [3]?
The value was 28%.

And the “Total Cell Count” value [3]?
Its value is 140.

What about the “Population Apoptotic (%)” value [4] of the same compound?
The value was 73%.

What about the “Population Fragmented Nuclei (%)” value [4] of the same compound?
The value was 45%.

What about the “Population Healthy Nuclei (%)” value [4] of the same compound?
The value was 31%.

And the “Population Hoechst High Intensity Objects (%)” value [4]?
Its value is 9%.

And the “Population Membrane Permeable-Phenotype (%)” value [4]?
Its value is 28%.

What about the “Population Mitochondria Different-Phenotype (%)” value [4] of the same compound?
Its value is 38%.

What about the “Population Mitotic Cells (%)” value [4] of the same compound?
The value was 26%.

What about the “Population Normal (%)” value [4] of the same compound?
Its value is 90%.

And the “Population Pyknosed Nuclei (%)” value [4]?
Its value is 22%.

What about the “Population Tubulin-Different-Phenotype (%)” value [4] of the same compound?
Its value is 42%.

And the “Total Cell Count” value [4]?
The value was 91.

What about the “Population Apoptotic (%)” value [5] of the same compound?
The value was 88%.

And the “Population Fragmented Nuclei (%)” value [5]?
The value was 29%.

And the “Population Healthy Nuclei (%)” value [5]?
Its value is 45%.

What about the “Population Hoechst High Intensity Objects (%)” value [5] of the same compound?
The value was 10%.

And the “Population Membrane Permeable-Phenotype (%)” value [5]?
Its value is 11%.

What about the “Population Mitochondria Different-Phenotype (%)” value [5] of the same compound?
Its value is 14%.

And the “Population Mitotic Cells (%)” value [5]?
The value was 11%.

What about the “Population Normal (%)” value [5] of the same compound?
The value was 90%.

And the “Population Pyknosed Nuclei (%)” value [5]?
The value was 25%.

What about the “Population Tubulin-Different-Phenotype (%)” value [5] of the same compound?
The value was 4%.

And the “Total Cell Count” value [5]?
The value was 188.

What about the “Population Apoptotic (%)” value [6] of the same compound?
Its value is 0%.

What about the “Population Fragmented Nuclei (%)” value [6] of the same compound?
Its value is 11%.

And the “Population Healthy Nuclei (%)” value [6]?
The value was 83%.

And the “Population Hoechst High Intensity Objects (%)” value [6]?
The value was 6%.

What about the “Population Membrane Permeable-Phenotype (%)” value [6] of the same compound?
The value was 4%.

What about the “Population Mitochondria Different-Phenotype (%)” value [6] of the same compound?
The value was 36%.

What about the “Population Mitotic Cells (%)” value [6] of the same compound?
The value was 100%.

And the “Population Normal (%)” value [6]?
Its value is 93%.

What about the “Population Pyknosed Nuclei (%)” value [6] of the same compound?
Its value is 4%.

And the “Population Tubulin-Different-Phenotype (%)” value [6]?
The value was 14%.

And the “Total Cell Count” value [6]?
Its value is 70.

What about the “Population Apoptotic (%)” value [7] of the same compound?
The value was 84%.

And the “Population Fragmented Nuclei (%)” value [7]?
Its value is 38%.

And the “Population Healthy Nuclei (%)” value [7]?
The value was 24%.

And the “Population Hoechst High Intensity Objects (%)” value [7]?
Its value is 19%.

And the “Population Membrane Permeable-Phenotype (%)” value [7]?
The value was 4%.

What about the “Population Mitochondria Different-Phenotype (%)” value [7] of the same compound?
The value was 45%.

And the “Population Mitotic Cells (%)” value [7]?
The value was 15%.

What about the “Population Normal (%)” value [7] of the same compound?
The value was 80%.

What about the “Population Pyknosed Nuclei (%)” value [7] of the same compound?
Its value is 37%.

What about the “Population Tubulin-Different-Phenotype (%)” value [7] of the same compound?
Its value is 22%.

And the “Total Cell Count” value [7]?
Its value is 150.

What about the “Population Apoptotic (%)” value [8] of the same compound?
Its value is 95%.

And the “Population Fragmented Nuclei (%)” value [8]?
The value was 30%.

And the “Population Healthy Nuclei (%)” value [8]?
Its value is 33%.

What about the “Population Hoechst High Intensity Objects (%)” value [8] of the same compound?
Its value is 14%.

What about the “Population Membrane Permeable-Phenotype (%)” value [8] of the same compound?
The value was 55%.

And the “Population Mitochondria Different-Phenotype (%)” value [8]?
Its value is 55%.

And the “Population Mitotic Cells (%)” value [8]?
The value was 4%.

And the “Population Normal (%)” value [8]?
The value was 85%.

And the “Population Pyknosed Nuclei (%)” value [8]?
Its value is 36%.

And the “Population Tubulin-Different-Phenotype (%)” value [8]?
Its value is 65%.

What about the “Total Cell Count” value [8] of the same compound?
The value was 87.

And the “Population Apoptotic (%)” value [9]?
Its value is 82%.

What about the “Population Fragmented Nuclei (%)” value [9] of the same compound?
The value was 29%.

And the “Population Healthy Nuclei (%)” value [9]?
Its value is 44%.

What about the “Population Hoechst High Intensity Objects (%)” value [9] of the same compound?
Its value is 8%.

And the “Population Membrane Permeable-Phenotype (%)” value [9]?
Its value is 8%.

And the “Population Mitochondria Different-Phenotype (%)” value [9]?
Its value is 28%.

What about the “Population Mitotic Cells (%)” value [9] of the same compound?
Its value is 17%.

And the “Population Normal (%)” value [9]?
The value was 91%.

And the “Population Pyknosed Nuclei (%)” value [9]?
The value was 25%.

And the “Population Tubulin-Different-Phenotype (%)” value [9]?
The value was 11%.

And the “Total Cell Count” value [9]?
The value was 217.

And the “Population Apoptotic (%)” value [10]?
The value was 100%.

What about the “Population Fragmented Nuclei (%)” value [10] of the same compound?
The value was 16%.

What about the “Population Healthy Nuclei (%)” value [10] of the same compound?
Its value is 78%.

And the “Population Mitochondria Different-Phenotype (%)” value [10]?
Its value is 37%.

What about the “Population Mitotic Cells (%)” value [10] of the same compound?
Its value is 0%.

What about the “Population Pyknosed Nuclei (%)” value [10] of the same compound?
Its value is 4%.

And the “Population Tubulin-Different-Phenotype (%)” value [10]?
Its value is 17%.

And the “Total Cell Count” value [10]?
The value was 87.

What about the “Population Apoptotic (%)” value [11] of the same compound?
The value was 92%.

What about the “Population Fragmented Nuclei (%)” value [11] of the same compound?
Its value is 40%.

What about the “Population Healthy Nuclei (%)” value [11] of the same compound?
The value was 8%.

What about the “Population Hoechst High Intensity Objects (%)” value [11] of the same compound?
The value was 30%.

What about the “Population Membrane Permeable-Phenotype (%)” value [11] of the same compound?
Its value is 33%.

And the “Population Mitochondria Different-Phenotype (%)” value [11]?
Its value is 50%.

And the “Population Mitotic Cells (%)” value [11]?
Its value is 7%.

And the “Population Normal (%)” value [11]?
Its value is 69%.

What about the “Population Pyknosed Nuclei (%)” value [11] of the same compound?
Its value is 51%.

And the “Population Tubulin-Different-Phenotype (%)” value [11]?
The value was 33%.

What about the “Total Cell Count” value [11] of the same compound?
Its value is 146.

And the “Population Apoptotic (%)” value [12]?
Its value is 85%.

What about the “Population Fragmented Nuclei (%)” value [12] of the same compound?
The value was 24%.

And the “Population Healthy Nuclei (%)” value [12]?
Its value is 49%.

What about the “Population Hoechst High Intensity Objects (%)” value [12] of the same compound?
Its value is 20%.

What about the “Population Membrane Permeable-Phenotype (%)” value [12] of the same compound?
The value was 80%.

What about the “Population Mitochondria Different-Phenotype (%)” value [12] of the same compound?
The value was 84%.

And the “Population Mitotic Cells (%)” value [12]?
Its value is 14%.

And the “Population Normal (%)” value [12]?
The value was 79%.

And the “Population Pyknosed Nuclei (%)” value [12]?
The value was 26%.

What about the “Population Tubulin-Different-Phenotype (%)” value [12] of the same compound?
Its value is 76%.

And the “Total Cell Count” value [12]?
The value was 104.

Source: ChEMBL document CHEMBL4689842, “EUbOPEN Chemogenomics Library wave 1” (2021)
